Measurements published in ChEMBL document CHEMBL4028915, “The Design and Development of a Potent and Selective Novel Diprolyl Derivative That Binds to the N-Domain of Angiotensin-I Converting Enzyme” (J Med Chem, 2018).

Species on record: Homo sapiens
Assay: Selectivity ratio of Ki for human testis ACE delta36NJ mutant to Ki for human ACE Ndom389 mutant
Method in brief: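 Ki for each domain calculated from IC50 values obtained by Z-FHL hydrolysis assay (Ndom389 10 nM, tACE Δ36NJ 5 nM; 30 min room temperature preincubation, 15 min at 40 °C, OPA fluorescence ex 360/em 485 nm, triplicate). Ratio of C-domain Ki to N-domain Ki.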
A Ratio Ki of 83.9 was found for `C[C@H](N[C@H](C(=O)O)[C@@H]1CCCN1C(=O)[C@@H](N)CC(=O)O)C(=O)N1CCC[C@H]1C(=O)O` in this work. A Ratio Ki of 2.39 was found for `C[C@H](N[C@H](C(=O)O)[C@@H]1CCCN1C(=O)[C@@H](N)Cc1ccccc1)C(=O)N1CCC[C@H]1C(=O)O` in this work. A Ratio Ki of 0.07 was found for `C[C@H](N[C@H](C(=O)O)[C@@H]1CCCN1C(=O)c1ccc(N)cc1)C(=O)N1CCC[C@H]1C(=O)O` in this work. A Ratio Ki of 0.16 was found for `C[C@H](N[C@H](C(=O)O)[C@@H]1CCCN1C(=O)CN)C(=O)N1CCC[C@H]1C(=O)O` in this work. A Ratio Ki of 1.81 was found for `C[C@H](N[C@H](C(=O)O)[C@@H]1CCCN1C(=O)[C@@H](N)CCC(=O)O)C(=O)N1CCC[C@H]1C(=O)O` in this work. A Ratio Ki of 0.14 was found for `C[C@H](N[C@H](C(=O)O)[C@@H]1CCCN1C(=O)c1ccc(C(=O)O)cc1)C(=O)N1CCC[C@H]1C(=O)O` in this work. A Ratio Ki of 0.07 was found for `C[C@H](N[C@H](C(=O)O)[C@@H]1CCCN1C(=O)c1ccccc1)C(=O)N1CCC[C@H]1C(=O)O` in this work.

Target: not listed separately
Assay: Inhibition of human ACE Ndom389 mutant preincubated for 30 mins followed by Z-FHL substrate addition measured after 15 mins by fluorimetric method
Method in brief: (§1)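 Enzyme diluted from frozen stock to 10 nM (Ndom389, line 1) or 5 nM (tACE Δ36NJ, line 2) in 100 mM potassium phosphate pH 8.3, 300 mM NaCl, 10 μM ZnSO4, 1 mg/ml albumin. Compounds (10-fold series 100 μM–1 nM, then 9-point two-fold series) preincubated with enzyme 1:1, 30 min, room temperature. 1 mM Z-FHL added, 40 °C, 15 min. OPA/NaOH derivatisation, HCl quench. Fluorescence ex 360/em 485 nm, triplicate wells. IC50 from activity curves, converted to Ki.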
A Ki of 11.4 nM was found for `C[C@H](N[C@H](C(=O)O)[C@@H]1CCCN1C(=O)[C@@H](N)CC(=O)O)C(=O)N1CCC[C@H]1C(=O)O` in this work. A Ki of 70.3 nM was found for `C[C@H](N[C@H](C(=O)O)[C@@H]1CCCN1C(=O)[C@@H](N)Cc1ccccc1)C(=O)N1CCC[C@H]1C(=O)O` in this work. A Ki of 3.37 nM was found for `C[C@H](N[C@H](C(=O)O)[C@@H]1CCCN1C(=O)c1ccc(N)cc1)C(=O)N1CCC[C@H]1C(=O)O` in this work. A Ki of 279 nM was found for `C[C@H](N[C@H](C(=O)O)[C@@H]1CCCN1C(=O)CN)C(=O)N1CCC[C@H]1C(=O)O` in this work. A Ki of 9.63 nM was found for `C[C@H](N[C@H](C(=O)O)[C@@H]1CCCN1C(=O)[C@@H](N)CCC(=O)O)C(=O)N1CCC[C@H]1C(=O)O` in this work. A Ki of 16.9 nM was found for `C[C@H](N[C@H](C(=O)O)[C@@H]1CCCN1C(=O)c1ccc(C(=O)O)cc1)C(=O)N1CCC[C@H]1C(=O)O` in this work. A Ki of 4.45 nM was found for `C[C@H](N[C@H](C(=O)O)[C@@H]1CCCN1C(=O)c1ccccc1)C(=O)N1CCC[C@H]1C(=O)O` in this work.

Target: not listed separately
Assay: Inhibition of human testis ACE delta36NJ mutant preincubated for 30 mins followed by Z-FHL substrate addition measured after 15 mins by fluorimetric method
Method in brief: as §1
A Ki of 961 nM was found for `C[C@H](N[C@H](C(=O)O)[C@@H]1CCCN1C(=O)[C@@H](N)CC(=O)O)C(=O)N1CCC[C@H]1C(=O)O` in this work. A Ki of 168 nM was found for `C[C@H](N[C@H](C(=O)O)[C@@H]1CCCN1C(=O)[C@@H](N)Cc1ccccc1)C(=O)N1CCC[C@H]1C(=O)O` in this work. A Ki of 0.22 nM was found for `C[C@H](N[C@H](C(=O)O)[C@@H]1CCCN1C(=O)c1ccc(N)cc1)C(=O)N1CCC[C@H]1C(=O)O` in this work. A Ki of 44.4 nM was found for `C[C@H](N[C@H](C(=O)O)[C@@H]1CCCN1C(=O)CN)C(=O)N1CCC[C@H]1C(=O)O` in this work. A Ki of 17.4 nM was found for `C[C@H](N[C@H](C(=O)O)[C@@H]1CCCN1C(=O)[C@@H](N)CCC(=O)O)C(=O)N1CCC[C@H]1C(=O)O` in this work. A Ki of 2.29 nM was found for `C[C@H](N[C@H](C(=O)O)[C@@H]1CCCN1C(=O)c1ccc(C(=O)O)cc1)C(=O)N1CCC[C@H]1C(=O)O` in this work. A Ki of 0.31 nM was found for `C[C@H](N[C@H](C(=O)O)[C@@H]1CCCN1C(=O)c1ccccc1)C(=O)N1CCC[C@H]1C(=O)O` in this work.
